A selection: hits, their analogues and other compounds. The true share with any hit is near 2.5%.
MEKK2 mut-MEK5 – signal of MEK5 binding to mutant human MEKK2 PB1 domain | bead flow cytometry, Alexa488-MEK5 binding to MEKK2 mutant | percent response, % at 10 µM | hit rate 0.35% among 290,000 | AID 1530; in the data active = percent response above about 24%, passing the limit was not always enough
ABCG2 inh – inhibitors of human ABCG2 transporter, ABCB1 counter-screen; Q9UNQ0; IgMXP3 cells, JC-1 efflux, flow cytometry; inhibition, % at 6.6 µM; hit rate 0.1% among 190,000;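 active = inhibition above 80%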;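 note: 0% = DMSO and 100% = nicardipine control wells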
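Times: 10 min at 25 °C | Test system: Two drug-resistant human cell lines, ABCG2 and ABCB1 | Quantity: 3 million cells/mL final, two lines in 1:1 ratio | Signal: Flow cytometry, 530 nm JC-1 signal | Dosing: Compound at 6.6 µM | Controls: Nicardipine and DMSO wells | Reagent: JC-1 as fluorescent efflux pump substrate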
ABCB1 block – blocks JC-1 efflux by human ABCB1 transporter. hit rate 0.067% among 190,000. CCRF-Adr cells, flow cytometry. inhibition, % at 6.6 µM; in the data active = inhibition above about 40%;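 note: 0% = vehicle and 100% = reference inhibitor; higher value means more JC-1 retained so stronger ABCB1 efflux block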
Target sequence (P08183 whole entry, looked up): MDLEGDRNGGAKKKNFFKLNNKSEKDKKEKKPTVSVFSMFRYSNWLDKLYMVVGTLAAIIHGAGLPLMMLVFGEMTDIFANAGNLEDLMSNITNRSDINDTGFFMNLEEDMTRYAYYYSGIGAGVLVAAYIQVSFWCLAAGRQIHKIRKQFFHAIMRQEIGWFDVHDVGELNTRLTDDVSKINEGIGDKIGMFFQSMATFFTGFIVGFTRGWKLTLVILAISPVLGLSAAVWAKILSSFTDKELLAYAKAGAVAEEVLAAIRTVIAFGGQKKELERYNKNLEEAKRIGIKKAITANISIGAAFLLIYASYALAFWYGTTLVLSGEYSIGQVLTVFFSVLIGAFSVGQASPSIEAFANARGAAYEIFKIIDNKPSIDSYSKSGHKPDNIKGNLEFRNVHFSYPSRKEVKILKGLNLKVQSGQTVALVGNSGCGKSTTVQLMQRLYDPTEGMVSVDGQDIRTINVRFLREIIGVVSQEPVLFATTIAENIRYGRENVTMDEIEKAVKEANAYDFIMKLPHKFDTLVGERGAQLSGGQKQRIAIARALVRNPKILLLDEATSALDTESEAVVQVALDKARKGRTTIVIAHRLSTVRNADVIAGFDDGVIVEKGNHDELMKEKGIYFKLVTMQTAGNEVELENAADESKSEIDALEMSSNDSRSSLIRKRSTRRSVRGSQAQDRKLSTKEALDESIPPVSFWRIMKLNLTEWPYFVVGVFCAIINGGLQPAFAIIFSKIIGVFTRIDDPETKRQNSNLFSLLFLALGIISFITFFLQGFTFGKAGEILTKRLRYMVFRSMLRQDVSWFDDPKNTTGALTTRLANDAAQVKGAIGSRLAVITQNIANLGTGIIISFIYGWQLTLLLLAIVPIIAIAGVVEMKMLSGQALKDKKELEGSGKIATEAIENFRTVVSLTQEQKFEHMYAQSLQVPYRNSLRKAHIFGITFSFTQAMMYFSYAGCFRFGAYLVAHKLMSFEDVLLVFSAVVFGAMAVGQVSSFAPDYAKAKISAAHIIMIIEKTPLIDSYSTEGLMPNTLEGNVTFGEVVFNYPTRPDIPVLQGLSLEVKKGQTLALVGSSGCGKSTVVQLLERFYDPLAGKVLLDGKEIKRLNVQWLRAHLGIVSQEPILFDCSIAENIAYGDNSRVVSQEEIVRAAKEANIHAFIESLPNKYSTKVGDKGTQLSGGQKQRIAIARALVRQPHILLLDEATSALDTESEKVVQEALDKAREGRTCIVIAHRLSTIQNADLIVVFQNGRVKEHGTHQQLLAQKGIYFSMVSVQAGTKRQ
MEKK3 PB1 HTS – modulators (inhibitors or enhancers) of MEK5 binding to human MEKK3 PB1 domain; Q99759; bead-based flow cytometry, Alexa488-MEK5 binding to MEKK3; actives lie on both sides; 0 = blocked by unlabeled MEK5, 100 = vehicle; binding response (% of control), % at 10 µM; hit rate 1.4% among 290,000; AID 1529;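 active = binding response more than 3 SD above or below the average of its plate-row segment, actives on both sides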;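 note: Alexa488 bead fluorescence after subtracting the streptavidin-only scavenger bead signal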
MEKK2 WT-MEK5 – raises or lowers MEK5 binding to wildtype human MEKK2 PB1 domain; binding response (% of control), % at 10 µM; AID 1531; Q9Y2U5; hit rate 1.1% among 290,000; bead flow cytometry, Alexa488-MEK5 binding to MEKK2 WT; actives lie on both sides; in the data active = binding response below about 67% or above about 130%
Efflux pump mplx – antifungal efflux pump inhibition, Nile Red retention; hit rate 0.44% among 330,000; AID 485275; inhibition, % at 10 µM; S. cerevisiae Candida pump triplex;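 active = plate passing quality check with inhibition over a set limit, or well fluorescence over plate mean plus 4 SD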;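 note: Nile Red retained in pooled yeast measured as flow cytometry median fluorescence; 0% = buffer negative control and 100% = Enniatin B positive control; higher means more Nile Red kept so more efflux inhibition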
MEKK2wt confirm – raises or lowers MEK5 binding to wildtype human MEKK2, retest. shares compounds with MEKK3 PB1 HTS. bead flow cytometry, Alexa488-MEK5 binding to MEKK2 WT; actives lie on both sides. binding response (% of control), % at 10 µM. hit rate 2.4% among 5,900. AID 1892; in the data active = binding response below about 16% or above about 210%; inactive = in between
MEKK2mut-MEK5 – signal of MEK5 binding to mutant human MEKK2, retest. shares compounds with MEKK3 PB1 HTS. bead flow cytometry, Alexa488-MEK5 binding to MEKK2 mutant. percent response, % at 10 µM. hit rate 2% among 5,900; in the data active = percent response mostly above about 71%, no sharp cut-off; inactive = mostly below about 38%;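 note: higher means compound restores mutant binding toward wildtype level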
MEKK3 confirm – confirmation of inhibitors of MEK5 binding to human MEKK3 | shares compounds with MEKK3 PB1 HTS | bead flow cytometry, Alexa488-MEK5 binding to MEKK3; active compounds read low | binding response (% of control), % at 10 µM | hit rate 1.8% among 5,900;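 active = binding response below 72% of control, or above a set upper limit, though filed actives all read lower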;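 note: 100% = DMSO only wells and 0% = binding blocked by excess unlabeled MEK5; lower values mean stronger disruption of MEK5 binding to MEKK3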
Active calls of the source: *; . = not tested or not shown; [ ] = remark or other dose.

SMILES	MEKK2 mut-MEK5	ABCG2 inh	ABCB1 block	MEKK3 PB1 HTS	MEKK2 WT-MEK5	Efflux pump mplx	MEKK2wt confirm	MEKK2mut-MEK5	MEKK3 confirm
CN(C)CCNC(=O)c1c(NC(=O)c2ccccc2)sc2c1CCCC2	14	.	.	109	148*	0	134	18	106
O=C(NCc1ccccc1Cl)C(=O)NCC1OCCN1S(=O)(=O)c1ccc(F)cc1 (stereo not drawn)	4	.	.	103	103	-2	.	.	.
Cc1cc(/C=C2/SC(=O)N(CC(=O)N3CCOCC3)C2=O)c(C)n1-c1ccccc1F	0	1	1	148*	105	0	103	-8	98
N=c1ccn(Cc2ccc(F)cc2)cc1	-3	.	.	94	97	0	.	.	.
CCCCn1cc(C(C)(C)C)c(C#N)c1NC(C)=O	-13	0	0	46*[inhibitor]	52*[inhibitor]	0	101	1	100
O=C(O)CNc1ccc(S(=O)(=O)C(F)(F)F)cc1[N+](=O)[O-]	-12	.	.	95	95	0	.	.	.
CN1CCN(S(=O)(=O)c2ccc(NC(=O)Nc3cccc(Cl)c3)cc2)CC1	11	0	-1	99	122	0	.	.	.
CCOC(=O)N1CCN(C(=O)c2ccc3c(=O)n(CCc4ccccc4)c(=O)[nH]c3c2)CC1	9	4	1	125*	125	0	102	0	104
O=C1C2C3c4ccccc4C(c4ccccc43)C2C(=O)N1Cc1ccccn1 (stereo not drawn)	-9	4	2	106	89	0	.	.	.
CCc1nnc(NC(=O)c2sc3nc4c(cc3c2N)CCCCCC4)s1	2	0	0	120	113	0	.	.	.
O=C(C1=C[C@H](c2ccc(C(F)(F)F)cc2)C[C@H](OCCCCO)O1)N1CCOCC1	-3	6	1	82*[inhibitor]	100	0	99	-3	98
COc1cccc(C2CC(c3cccs3)=NN2S(C)(=O)=O)c1OC (stereo not drawn)	-8	1	0	86	55	0	.	.	.
O=C(CN1CCCCC1)N1CCCc2c1c(=O)oc1ccc(OCc3ccccc3)cc21	8	5	1	112	111	0	.	.	.
COc1ccc(N)cc1-n1c(C)ccc1C	-8	1	0	92	88	0	.	.	.
COc1cccc(C(C(=O)NCc2ccccc2)N(C(=O)c2csnn2)C2CC2)c1 (stereo not drawn)	-1	.	.	101	98	0	.	.	.
O=C(N/N=C/c1sc(N2CCOCC2)nc1-c1ccccc1)c1ccccc1Cl	7	5	0	106	104	0	.	.	.
O=C(Nc1ccc(Cl)c(Cl)c1)c1ccncc1	1	6	1	100	102	0	.	.	.
Cc1ccc2nnnc(-c3ccccc3)c2c1	-9	6	1	88	54*[inhibitor]	0	98	8	104
Cc1cccc(CSc2nc3c(c(=O)[nH]2)CCC3)c1	3	10	1	134*	115	0	109	8	103
Cc1ccc(Cl)c(OC(=O)c2ccc(N3CCOCC3)c([N+](=O)[O-])c2)c1	1	9	2	137*	109	0	99	-2	104
CC(=O)O[C@H]1[C@H](C)OC=C[C@@H]1OC(C)=O	9	.	.	106	151*	0	109	6	103
CN1CCN(NC(=S)NC(C)(C)CC(C)(C)C)CC1	-4	0	0	58*[inhibitor]	77	0	103	3	105
Cn1nc(-c2ccccc2)cc1NS(=O)(=O)c1ccccc1	-6	.	.	91	88	0	.	.	.
CC(C)CN(C(=O)COC(=O)C12CC3CC(CC(O)(C3)C1)C2)C1CCS(=O)(=O)C1 (stereo not drawn)	-17	9	1	0.0*[inhibitor]	0.0*[inhibitor]	0	101	-6	100
C=CCn1c(SCC(=O)N2N=C(c3ccco3)CC2c2ccco2)nnc1-c1ccncc1 (stereo not drawn)	-1	2	1	66*[inhibitor]	94	1	113	12	106
SMILES	MEKK2 mut-MEK5	ABCG2 inh	ABCB1 block	MEKK3 PB1 HTS	MEKK2 WT-MEK5	Efflux pump mplx	MEKK2wt confirm	MEKK2mut-MEK5	MEKK3 confirm
CCOC(=O)CCCNC(=O)CSc1nnc(-c2ccccc2)c(-c2ccccc2)n1	2	.	.	103	101	0	.	.	.
CN(C)c1ccc(S(=O)(=O)N2CCCCC2)cc1NC(=O)COc1ccccc1F	0	.	.	99	99	0	.	.	.
O=C(Nc1ccon1)c1cccc(C(F)(F)F)c1	-3	0	0	70*[inhibitor]	77	0	96	-4	102
NC(=O)CSc1nnc(Cc2ccc3c(c2)OCO3)o1	6	0	0	143*	124	0	1.0*[inhibitor]	-29	2.0*
Cc1[nH]c2ccccc2c1C(Nc1nccs1)c1ccncc1 (stereo not drawn)	0	4	0	138*	105	0	103	0	102
CC(=O)NCc1ccc(S(=O)(=O)N/N=C/c2ccc(Br)cc2)cc1	0	-2	0	139*	111	0	98	-3	101
COc1ccc(-c2nn(CCC(=O)O)cc2/C=C2\SC(N)=NC2=O)cc1OC	-1	-6	-1	111	99	0	.	.	.
COc1ccc(-c2cc3ccccc3n2CC(O)CN2CCC(C)CC2)cc1 (stereo not drawn)	16	-1	0	99	149*	0	152	34	107
